Experimental data taken from ChEMBL document CHEMBL1146113, “Synthesis and SAR of heteroaryl-phenyl-substituted pyrazole derivatives as highly selective and potent canine COX-2 inhibitors” (Bioorg Med Chem Lett, 2006).

Assays:
[1] = biological target: T1, Prostaglandin G/H synthase 1 (Canis lupus familiaris, UniProt Q8HZR1); assay: Inhibition of COX1 in canine whole blood
T1 sequence (Q8HZR1 whole entry): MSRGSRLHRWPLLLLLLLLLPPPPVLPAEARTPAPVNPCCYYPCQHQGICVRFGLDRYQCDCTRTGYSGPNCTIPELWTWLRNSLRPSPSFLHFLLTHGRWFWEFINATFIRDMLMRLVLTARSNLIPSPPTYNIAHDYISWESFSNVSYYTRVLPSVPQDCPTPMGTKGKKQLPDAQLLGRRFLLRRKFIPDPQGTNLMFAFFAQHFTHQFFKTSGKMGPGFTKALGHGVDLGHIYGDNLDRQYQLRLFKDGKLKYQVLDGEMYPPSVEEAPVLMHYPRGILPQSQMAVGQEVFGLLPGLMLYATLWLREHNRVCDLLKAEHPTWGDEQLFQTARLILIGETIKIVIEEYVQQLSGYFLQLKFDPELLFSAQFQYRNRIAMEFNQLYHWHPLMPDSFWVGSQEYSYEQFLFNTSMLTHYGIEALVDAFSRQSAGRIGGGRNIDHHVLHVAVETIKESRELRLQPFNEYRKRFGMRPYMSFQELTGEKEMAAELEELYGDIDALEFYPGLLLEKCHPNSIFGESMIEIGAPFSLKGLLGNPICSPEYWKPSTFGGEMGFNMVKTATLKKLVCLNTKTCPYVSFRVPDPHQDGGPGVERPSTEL
How it was run: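 Canine whole blood incubated with drug for 1 h at 37 °C, with drug-free samples as maximum TXB2 controls. EDTA (0.3% final) then added and serum collected and frozen. COX-1 activity read as TXB2 production by EIA, with samples diluted 1/10,000.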

Cyclooxygenase-2 = biological target: T2, Cyclooxygenase-2 (Canis lupus familiaris, UniProt Q8SPQ9); assay: Inhibition of COX2 in canine whole blood; assay type: tissue-based
T2 sequence (Q8SPQ9 whole entry): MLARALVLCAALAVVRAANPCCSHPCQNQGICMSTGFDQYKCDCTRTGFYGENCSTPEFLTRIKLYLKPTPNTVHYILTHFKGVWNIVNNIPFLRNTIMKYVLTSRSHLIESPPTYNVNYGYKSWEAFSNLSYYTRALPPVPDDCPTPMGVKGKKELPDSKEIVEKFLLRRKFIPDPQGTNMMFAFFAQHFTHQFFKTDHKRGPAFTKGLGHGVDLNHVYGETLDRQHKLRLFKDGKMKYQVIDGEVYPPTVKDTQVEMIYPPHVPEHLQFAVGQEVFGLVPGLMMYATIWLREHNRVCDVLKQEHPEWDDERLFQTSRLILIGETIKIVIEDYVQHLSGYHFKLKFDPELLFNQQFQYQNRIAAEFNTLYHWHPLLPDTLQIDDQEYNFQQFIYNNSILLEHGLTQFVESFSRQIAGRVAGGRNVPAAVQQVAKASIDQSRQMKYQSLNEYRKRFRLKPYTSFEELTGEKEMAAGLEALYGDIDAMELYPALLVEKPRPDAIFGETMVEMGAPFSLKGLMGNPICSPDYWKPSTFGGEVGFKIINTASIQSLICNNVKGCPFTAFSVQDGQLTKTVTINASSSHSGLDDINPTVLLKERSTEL
How it was run: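 Heparinized canine whole blood incubated overnight at 37 °C with drug plus LPS to stimulate PGE2. LPS-only controls gave maximum PGE2 and vehicle-only controls gave background. EDTA (0.3% final) then added and plasma collected and frozen. PGE2 measured by EIA, with samples diluted 1/1000.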

Canis lupus familiaris = species: Canis lupus familiaris; assay: Selectivity for COX2 over COX1
[2] = Oral bioavailability in dog; assay type: ADME, organism-based, Canis lupus familiaris; details: in vivo
[3] = Half life in dog; assay type: ADME, organism-based, Canis lupus familiaris; details: in vivo

Compound	IC50 [1]	IC50 (Cyclooxygenase-2)	Ratio IC50 (Canis lupus familiaris)	bioavailability [2]	half-life [3]
Cc1cc(-c2cc(C(F)F)nn2-c2ccc(S(C)(=O)=O)cn2)ccc1-c1cscn1	3800 nM	19 nM	200		
CS(=O)(=O)c1ccc(-n2nc(C(F)(F)F)cc2-c2ccc(-c3cncs3)cc2)nc1	2700 nM	180 nM	15		
CS(=O)(=O)c1ccc(-n2nc(C(F)(F)F)cc2-c2cccc(-c3cscn3)c2)nc1		> 500 nM			
CS(=O)(=O)c1ccc(-n2nc(C(F)F)cc2-c2ccc(-c3ccco3)cc2)nc1	12000 nM	130 nM	92		
Cc1scnc1-c1ccc(-c2cc(C(F)(F)F)nn2-c2ccc(S(C)(=O)=O)cn2)cc1		> 500 nM			
CS(=O)(=O)c1ccc(-n2nc(C(F)(F)F)cc2-c2ccc(-c3ccco3)cc2)nc1	18200 nM	20 nM	759		
CS(=O)(=O)c1ccc(-n2nc(C(F)(F)F)cc2-c2ccc(-c3nccs3)cc2)nc1	50000 nM	210 nM	238		
COC(=O)c1cc(-c2cc(C(F)(F)F)nn2-c2ccc(S(C)(=O)=O)cn2)ccc1-c1ccco1		> 500 nM			
CS(=O)(=O)c1ccc(-n2nc(C(F)(F)F)cc2-c2ccc(-c3cscn3)cc2)nc1	> 50000 nM	160 nM	> 313		
CS(=O)(=O)c1ccc(-n2nc(C(F)F)cc2-c2ccc(-c3ccco3)c(F)c2)nc1	5000 nM	60 nM	83		
CS(=O)(=O)c1ccc(-n2nc(C(F)(F)F)cc2-c2ccc(-c3cscn3)cc2F)nc1	22700 nM	290 nM	78		
CS(=O)(=O)c1ccc(-n2nc(C(F)F)cc2-c2ccc(-c3ccco3)c(Cl)c2)nc1	5500 nM	10 nM	550		

Second part, the compound after the results:

IC50 [1]	IC50 (Cyclooxygenase-2)	Ratio IC50 (Canis lupus familiaris)	bioavailability [2]	half-life [3]	Compound
3400 nM	10 nM	340			Cc1cc(-c2cc(C(F)(F)F)nn2-c2ccc(S(C)(=O)=O)cn2)ccc1-c1ccco1
11100 nM	65 nM	171			Cc1cc(-c2cc(C(F)(F)F)nn2-c2ccc(S(C)(=O)=O)cn2)ccc1-c1ncco1
2000 nM	13 nM	154			CS(=O)(=O)c1ccc(-n2nc(C(F)(F)F)cc2-c2ccc(-c3ccco3)c(C#N)c2)nc1
27900 nM	50 nM	558			CS(=O)(=O)c1ccc(-n2nc(C(F)(F)F)cc2-c2ccc(-c3ccco3)c(F)c2)nc1
15500 nM	90 nM	172			Cc1cc(-c2cc(C(F)(F)F)nn2-c2ccc(S(C)(=O)=O)cn2)ccc1-c1cscn1
23400 nM	110 nM	212			CS(=O)(=O)c1ccc(-n2nc(C(F)(F)F)cc2-c2ccc(-c3nccs3)c(C#N)c2)nc1
2000 nM	410 nM	4.9			CS(=O)(=O)c1ccc(-n2nc(C(F)(F)F)cc2-c2ccc(-c3ccco3)c(C(N)=O)c2)nc1
16000 nM	< 50 nM	> 320			CS(=O)(=O)c1ccc(-n2nc(C(F)(F)F)cc2-c2ccc(-c3cscn3)c(Cl)c2)nc1
> 50000 nM	12 nM	> 4170	34%	16.4 h	CS(=O)(=O)c1ccc(-n2nc(C(F)(F)F)cc2-c2ccc(-c3ccco3)c(Cl)c2)nc1
12700 nM	30 nM	487			Cc1cc(-c2cc(C(F)(F)F)nn2-c2ccc(S(C)(=O)=O)cn2)ccc1-c1cocn1
